In ChEMBL document CHEMBL3596099, “Strong positive cooperativity in binding to the A3T3 repeat by Hoechst 33258 derivatives attaching the quinoline units at the end of a branched linker” (Bioorg Med Chem, 2015):
Calls of active or inactive are those of the source. No cut-off for these calls is given here.

How the values were obtained:
Type in all cases: nucleic-acid assay
[1] = system: Nucleic Acid; assay: Binding affinity to A3T3 repeat containing DNA1 (unknown origin) at 10 uM by CD spectroscopy
How it was run: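 CD spectrum of DNA1 (5 μM in A3T3) recorded alone and with ligand at 10 μM (2 equiv relative to A3T3).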

[2] = system: Nucleic Acid; assay: Binding affinity to A3T3 repeat containing DNA5(3) (unknown origin) at 0 to 4 uM by CD spectroscopy
[3] = system: Nucleic Acid; assay: Binding affinity to A3T3 repeat containing DNA5(3) (unknown origin) assessed as association constant for changes at 275 nm at 0 to 4 uM by CD spectroscopy
[4] = system: Nucleic Acid; assay: Binding affinity to A3T3 repeat containing DNA5(3) (unknown origin) assessed as association constant for changes at 327 nm at 0 to 4 uM by CD spectroscopy
[5] = system: Nucleic Acid; assay: Binding affinity to A3T3 repeat not-containing DNA0 (unknown origin) assessed as increase in fluorescence intensity at 10 nM by fluorescence titration method
How it was run: (§1)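 Ligand at 10 nM in 3.0 mM HEPES, 3.0 mM NaCl, pH 7.0 is stirred 4 h at room temperature in a quartz cell. DNA is added in aliquots, 0–0.8 μM (0–4 μM in A3T3), with 1 h stirring after each addition. Fluorescence is read with 363 nm excitation at 25 °C and ΔF is plotted against A3T3 concentration. Data are fitted to a two-mode (high/low affinity) model. McGhee–von Hippel analysis then gives n, K and ω.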

[6] = system: Nucleic Acid; assay: Binding affinity to A3T3 repeat containing DNA5(3) (unknown origin) assessed as cooperativity with DNA at 10 nM by fluorescence titration based McGhee-von Hippel analysis; how it was run: as §1
[7] = system: Nucleic Acid; assay: Binding affinity to A3T3 repeat containing DNA5(3) (unknown origin) at 5 uM by UV-vis spectroscopy
How it was run: (§2)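 UV–vis spectra of 5 μM ligand with or without DNA5(3), in 3.0 mM HEPES, 3.0 mM NaCl, pH 7.0, 25 °C. Samples are stirred 7 h at room temperature before measurement. Band shifts and % absorbance change are recorded for the Hoechst and quinoline regions.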

[8] = system: Nucleic Acid; assay: Binding affinity to A3T3 repeat containing DNA5(3) (unknown origin) assessed as Hoechst region-induced shift to longer wavelength (372.5 to 384.5 nm) with increase in intensity at 5 uM by UV-vis spectroscopy; how it was run: as §2
[9] = system: Nucleic Acid; assay: Binding affinity to A3T3 repeat containing DNA5(3) (unknown origin) assessed as quinoline region-induced shift to shorter wavelength (328.5 to 326.5 nm) with % increase in intensity at 5 uM by UV-vis spectroscopy; how it was run: as §2

For `CN1CCN(c2cc(C(=O)NCCN(CCC(=O)NCCOCCOCCNC(=O)COc3ccc4ncccc4c3)CCC(=O)NCCOCCOCCNC(=O)COc3ccc4ncccc4c3)c3nc(-c4ccc5nc(-c6ccc(O)cc6)[nH]c5c4)[nH]c3c2)CC1`, the Activity [1] was “inactive”, the Activity [2] was “Active” and the K [3] was 6.5 ×10⁶ /M. The K [4] was 3.9 ×10⁵ /M, the Activity [5] was “inactive” and the Activity [6] was “Active”. For the same compound, the Activity [7] was “Active”, the Activity [8] was 50% and the Activity [9] was 43%.

`CN1CCN(c2cc(C(=O)NCCN(CCC(=O)NCCOCCOCCNC(=O)COc3ccc4cnccc4c3)CCC(=O)NCCOCCOCCNC(=O)COc3ccc4cnccc4c3)c3nc(-c4ccc5nc(-c6ccc(O)cc6)[nH]c5c4)[nH]c3c2)CC1` was tested, and the Activity [6] was “Active”.

For `CN1CCN(c2cc(C(=O)NCCN(CCC(=O)NCCOCCOCCNC(=O)COc3cccnc3)CCC(=O)NCCOCCOCCNC(=O)COc3cccnc3)c3nc(-c4ccc5nc(-c6ccc(O)cc6)[nH]c5c4)[nH]c3c2)CC1`, the Activity [6] was “inactive”.

In the case of `CN1CCN(c2cc(C(=O)NCCN(CCC(=O)NCCNC(=O)COc3ccc4ncccc4c3)CCC(=O)NCCNC(=O)COc3ccc4ncccc4c3)c3nc(-c4ccc5nc(-c6ccc(O)cc6)[nH]c5c4)[nH]c3c2)CC1`, the Activity [6] is reported as “inactive”.

`CN1CCN(c2cc(C(=O)NCCN(CCC(=O)NCCOCCOCCNC(=O)COc3ccc4ccccc4c3)CCC(=O)NCCOCCOCCNC(=O)COc3ccc4ccccc4c3)c3nc(-c4ccc5nc(-c6ccc(O)cc6)[nH]c5c4)[nH]c3c2)CC1` was tested, and the Activity [6] was “Active”.

For `CN1CCN(c2cc(C(=O)NCCN(CCC(=O)NCCOCCOCCNC(=O)COc3ccc4nccnc4c3)CCC(=O)NCCOCCOCCNC(=O)COc3ccc4nccnc4c3)c3nc(-c4ccc5nc(-c6ccc(O)cc6)[nH]c5c4)[nH]c3c2)CC1`, the Activity [6] was “inactive”.

With `CN1CCN(c2cc(C(=O)NCCN(CCC(=O)NCCOCCOCCNC(=O)COc3ccc4ccccc4n3)CCC(=O)NCCOCCOCCNC(=O)COc3ccc4ccccc4n3)c3nc(-c4ccc5nc(-c6ccc(O)cc6)[nH]c5c4)[nH]c3c2)CC1` the Activity [6] was “inactive”.

For `CN1CCN(c2cc(C(=O)NCCN(CCC(=O)NCCOCCOCC(=O)NCCOCCOCCNC(=O)COc3ccc4ncccc4c3)CCC(=O)NCCOCCOCC(=O)NCCOCCOCCNC(=O)COc3ccc4ncccc4c3)c3nc(-c4ccc5nc(-c6ccc(O)cc6)[nH]c5c4)[nH]c3c2)CC1`, the Activity [6] was “inactive”.

In the case of `CN1CCN(c2cc(C(=O)NCCN(CCC(=O)NCCOCCOCCNC(=O)COc3ccc4ncccc4c3Br)CCC(=O)NCCOCCOCCNC(=O)COc3ccc4ncccc4c3Br)c3nc(-c4ccc5nc(-c6ccc(O)cc6)[nH]c5c4)[nH]c3c2)CC1`, the Activity [7] is reported as “inactive”.
